Assay outcomes from PubChem BioAssay.
proCasp3 act = activates human procaspase-3 | AID 463141 | recombinant procaspase-3 D3A, Ac-DEVD-pNA absorbance 405 nm | P42574 | 330,000 tested, 0.11% active | activation, % at 8.5 µM;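 active = activation above the mean of all tested compounds plus 3 SD, cut at about 21% in these data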
Target sequence (P42574 whole entry D9A/D28A/D175A): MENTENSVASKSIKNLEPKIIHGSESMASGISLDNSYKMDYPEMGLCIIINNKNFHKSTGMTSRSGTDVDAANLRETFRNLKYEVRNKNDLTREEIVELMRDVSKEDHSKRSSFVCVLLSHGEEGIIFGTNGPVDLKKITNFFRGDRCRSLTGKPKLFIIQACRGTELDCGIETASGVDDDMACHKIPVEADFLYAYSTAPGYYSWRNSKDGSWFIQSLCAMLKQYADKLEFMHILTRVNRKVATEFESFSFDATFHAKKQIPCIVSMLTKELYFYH
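Evaluation: percent activation relative to control range; Material: Procaspase-3 D3A mutant, all three cleavage aspartates alanine; Compound: single dose, 8.5 µM nominal compound, 0.8% DMSO; Replication: one well per compound; Signal: absorbance at 405 nm, 0 and 120 min; Schedule: 1 h preincubation plus 2 h reaction at 25 °C.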
proCasp7 act = activates human procaspase-7, counter-screen for procaspase-3 activators; AID 463210; 330,000 tested, 0.093% active; recombinant procaspase-7, Ac-DEVD-pNA absorbance 405 nm; D23A/D198A/D206A triple mutant, cannot self-cleave; scale: DMSO 0, 5 µM enzyme 100; activation, % at 8.5 µM; P55210;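 active = percent activation above the screen-wide mean plus 3 SD, cut at about 25% in these data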
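System: Procaspase-7 triple mutant (PC-7 D3A); measure: % activation from two-timepoint absorbance difference, scaled to controls; times: 1 h compound preincubation, 2 h substrate cleavage, 25 °C; also added: Ac-DEVD-pNA substrate, 400 µM as added; measured by: Epi-absorbance of released pNA at 405 nm, two timepoints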
MsrA inhibitor = inhibits bovine methionine sulfoxide reductase A; 360,000 tested, 0.75% active; purified bovine MsrA, absorbance read-out; inhibition, % at 15.5 µM; AID 651718; in the data active = inhibition above about 4.5%
bovine MsrA act = activates bovine MsrA enzyme; purified bovine MsrA, absorbance read-out; activation, % at 10.6 µM; 360,000 tested, 0.3% active; AID 602163; in the data active = activation above about 7.5%
PC3 D3A act = activates human procaspase-3, dual activator counter-screen. shares compounds with proCasp7 act. recombinant PC-3 D3A, Ac-DEVD-pNA absorbance 405 nm; aspartates 9, 28, 175 changed to alanine; 100% = enzyme control. activation, % at 8.5 µM. 290 tested, under 10 active;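 active = mean percent activation across triplicates above a set limit taken from the earlier primary procaspase-3 screen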
PC7 dual conf = activates human procaspase-7, confirming dual procaspase activators. shares compounds with proCasp7 act. recombinant procaspase-7, Ac-DEVD-pNA absorbance 405 nm; D23A/D198A/D206A mutant that cannot self-cleave. activation, % at 8.5 µM. 290 tested, under 10 active. AID 493115;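 active = mean activation above a set limit carried over from the earlier primary screen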
A number is an active result. Most compounds without a hit are left out; they make up all but 1.2% or so of the library.

Results for CCC(C)Sc1cc(-c2nc3ccc(C)cn3c2NCc2ccccc2)ccc1OC (stereo not given) ?
proCasp3 act: 22; proCasp7 act: 28; MsrA inhibitor: inactive; bovine MsrA act: inactive; PC3 D3A act: inactive; PC7 dual conf: inactive

Results for CC1(C)OC(=O)C(=NNc2ccccc2[N+](=O)[O-])C(=O)O1 ?
proCasp3 act: inactive; proCasp7 act: inactive; MsrA inhibitor: inactive; bovine MsrA act: inactive

How did CCOc1cc(/C=C2\C(=O)ON=C2c2ccccc2)cc(Br)c1O do in these assays?
proCasp3 act: inactive; proCasp7 act: inactive; MsrA inhibitor: inactive; bovine MsrA act: inactive

Results for COC(=O)C1=C(C)N(C)C(=NCc2ccc3c(c2)OCO3)NC1c1ccc(C(F)(F)F)cc1 (stereo not given) ?
MsrA inhibitor: inactive

What do the screens show for `COC(=O)c1ccc(CN2C(=O)[C@]3(OCCC=C[C@H]3C)c3cc(OC)ccc32)cc1`?
MsrA inhibitor: inactive

What do the screens show for `COc1cccc2cc(-c3nc(-c4cccs4)cs3)c(=O)oc12`?
proCasp3 act: inactive; proCasp7 act: 65; MsrA inhibitor: inactive; bovine MsrA act: inactive; PC3 D3A act: inactive; PC7 dual conf: inactive

Results for COC(=O)C1=C(C)N(C)C(=NCc2ccc(OC)cc2)NC1c1cccc(C(F)(F)F)c1 (stereo not given) ?
MsrA inhibitor: inactive

What do the screens show for `Cc1cccc(/C=N/NC(=O)c2ccc(NC(=O)c3ccccc3C)cc2)n1`?
proCasp3 act: inactive; proCasp7 act: 34; MsrA inhibitor: inactive; bovine MsrA act: inactive; PC3 D3A act: inactive; PC7 dual conf: inactive

How did CCc1ccc(C2=NN(c3ccc(S(N)(=O)=O)cc3)C(c3ccc(F)cc3)C2)cc1 (stereo not given) do in these assays?
proCasp3 act: 59; proCasp7 act: 27; MsrA inhibitor: inactive; bovine MsrA act: inactive; PC3 D3A act: inactive; PC7 dual conf: inactive

How did CCOc1cc(C(=O)NCCN2C(=O)S/C(=C\c3cccnc3)C2=O)cc(OCC)c1OCC do in these assays?
proCasp3 act: inactive; proCasp7 act: inactive; MsrA inhibitor: inactive; bovine MsrA act: inactive

How did COc1ccc(/C=N/N=C2/NC(=O)C(CC(=O)O)S2)cc1OS(=O)(=O)c1ccccc1 (stereo not given) do in these assays?
proCasp3 act: inactive; proCasp7 act: inactive; MsrA inhibitor: inactive; bovine MsrA act: inactive

How did CC1CCN(C(=O)c2ccc3c(c2)C(=O)c2ccccc2-3)CC1 do in these assays?
MsrA inhibitor: inactive; bovine MsrA act: inactive

How did Cc1ccc(-c2cc(-c3ccc(F)cc3)nc(N)c2C#N)o1 do in these assays?
proCasp3 act: 42; proCasp7 act: 50; MsrA inhibitor: inactive; bovine MsrA act: inactive; PC3 D3A act: inactive; PC7 dual conf: inactive

What do the screens show for `COc1ccc2nc3cc(Cl)ccc3c(Nc3cc(C(C)C)c(O)cc3C)c2c1`?
proCasp3 act: inactive; proCasp7 act: 26; MsrA inhibitor: inactive; bovine MsrA act: inactive; PC3 D3A act: inactive; PC7 dual conf: inactive

What do the screens show for `N#Cc1c(N)nc2c(c1-c1ccc3c(c1)OCO3)CCc1ccccc1-2`?
proCasp3 act: inactive; proCasp7 act: 30; MsrA inhibitor: inactive; bovine MsrA act: inactive; PC3 D3A act: inactive; PC7 dual conf: inactive

What do the screens show for `CN(C)c1ccc(-c2nn3c(-c4ccccc4Cl)nnc3s2)cc1`?
proCasp3 act: inactive; proCasp7 act: 34; MsrA inhibitor: inactive; bovine MsrA act: inactive; PC3 D3A act: inactive; PC7 dual conf: inactive

What do the screens show for `O=C(c1ccc2c(c1)OCO2)N1CCN(c2ccc(Cl)cc2)CC1`?
proCasp3 act: inactive; proCasp7 act: inactive; MsrA inhibitor: inactive; bovine MsrA act: inactive

What do the screens show for `COc1ccc(OC)c(/C=N/NC(=O)c2cc3c(OC)cccc3[nH]2)c1`?
proCasp3 act: inactive; proCasp7 act: 37.7; MsrA inhibitor: inactive; bovine MsrA act: inactive; PC3 D3A act: inactive; PC7 dual conf: inactive

What do the screens show for `O=c1[nH]c(-c2ccccc2)nc2sc(-c3ccccc3)cc12`?
proCasp3 act: 29; proCasp7 act: 26; MsrA inhibitor: inactive; bovine MsrA act: inactive; PC3 D3A act: inactive; PC7 dual conf: inactive

How did COC(=O)N1C[C@H](OC(=O)c2ccc(-c3ccccc3)cc2)[C@H]2C[C@@H]1c1ccccc1O2 do in these assays?
MsrA inhibitor: inactive
